Hits are enriched below; roughly 4.2% of the tested compounds scored in any of these assays.
WT yeast gro inh = growth inhibition of WT strain, primary screen, mitochondrial fusion inhibitor project, WT and mutant strains, chemical genetic; mitochondrial fusion phenotypic screen; inhibition, % at 10 µM; 190,000 tested, 2.1% active; in the data active means inhibition above about 58%; tested in S. cerevisiae
Insulin prom up = insulin promoter activators in MIN6 cells, imaging, high-content screening, mouse beta cells | 190,000 tested, 0.3% active | MIN6 insulin promoter-GFP reporter; stronger effect = higher value | z-score at 5 µM;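 active means z-score above 3 at 5 µM with at least 500 cells counted in the well; inconclusive means wells under 500 cells, flagged as cytotoxic or low count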
Autophagy mod = autophagy modulators in MEF cells, primary screen, imaging, high-content, MEF GFP-LC3. 190,000 tested, 0.98% active. AID 463193, 2010. calls only at 10 µM (by protocol). MEF GFP-LC3 puncta imaging; test concentration mostly 10 µM;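 active means percentage of spot-positive cells more than 3 SD above its plate mean, without a fluorescence outlier flag or 80% toxicity; inconclusive means no clear call, values can overlap the other calls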
SKKanGAS inh = S. pyogenes SKKanGAS growth inhibitors in kanamycin, primary screen, streptokinase expression inhibitor project, SKKanGAS strain, BacTiter-Glo luminescence | 6 h | 300,000 tested, 1.3% active | inhibition, % at 7.5 µM;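 active means mean replicate score, as percent of positive control median, at least 50; inconclusive means mean below 50 but one replicate at or above 50; inactive means mean and every replicate below 50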;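 further: strain carries kanamycin resistance gene driven by streptokinase promoter and grows in 40 µg/ml kanamycin; loss of luminescence reflects streptokinase promoter inhibition or plain growth inhibition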
Rad51 HR inh = human RAD51 strand exchange inhibitors, primary screen, biochemical, fluorescence | 200,000 tested, 0.085% active | inhibition, % at 10 µM | hRad51 DNA strand exchange, fluorescence dequenching | DNA repair protein RAD51 homolog 1 (Homo sapiens), Q06609;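 active means inhibition above 40% at the single screening dose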
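Test system: preformed human Rad51 ssDNA filaments. Compound dosing: single dose, 10 µM final compound. Incubation: filaments 15 min 37 °C, then compound 30 min. Technique: FRET fluorescence dequenching, excitation 485 nm, emission 520 nm. Read-out basis: percent inhibition from fluorescence, normalised to plate control and blank means. Benchmarks: plate controls and plate blanks.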
KCC2 mod = KCC2 cotransporter modulators, thallium flux, primary screen, cell-based, HEK293 KCC2, FluoZin-2 fluorescence, MLSMR | B-score of Tl+ flux slope (higher = more flux/activation; lower = inhibition) at 10 µM | Solute carrier family 12 member 5 (Homo sapiens), Q9H2X9 | AID 1456, 2008 | 190,000 tested, 2.2% active | KCC2 cells, thallium flux FluoZin-2 fluorescence;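 active means thallium flux slope and its plate-corrected score both differing from the plate sample mean at a set confidence after two filtering rounds, in either direction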;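 further: slope of fluorescence scaled to starting intensity during 10 to 20 s after thallium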
Large screens that a line does not name were inactive.

Cc1c(Cl)ccc2c(C(=O)NCCN3CCCCC3)cc(-c3ccccn3)nc12	WT yeast gro inh 94.2
CCCCn1c(O)c(C(CC)=Nc2ccc3c(c2)CCC3)c(=O)[nH]c1=O	SKKanGAS inh 53 (no result: KCC2 mod)
Cc1c(Br)c([N+](=O)[O-])nn1CC(=O)N1CCN(C23CC4CC(CC(C4)C2)C3)CC1	none (no result: WT yeast gro inh, Insulin prom up, Autophagy mod, Rad51 HR inh, KCC2 mod)
Cc1nc(-c2ccccn2)nc(N(C)c2ccccc2)c1Cl	SKKanGAS inh 93 (no result: WT yeast gro inh, Insulin prom up, Autophagy mod, Rad51 HR inh, KCC2 mod)
COc1ccc(N2CCN(CCCNC(=O)CN3CCN(Cc4ccccc4C)C3=O)CC2)cc1	Autophagy mod active
CCOc1ccc(C(=O)NC(=S)Nc2ccccn2)cc1[N+](=O)[O-]	none (no result: Insulin prom up)
Cc1ccc(C)c(NC(=O)C(C)CC2COCCO2)c1 (centres undefined)	Insulin prom up 3.5
O=C(Cn1cnc2c(nnn2Cc2ccccc2F)c1=O)NCC1CCCO1 (centres undefined)	Autophagy mod active
CN(C)c1cc(N/N=C\c2ccccc2)nc(N(C)C)n1	WT yeast gro inh 58.7
Cc1oc(-c2ccc(Cl)cc2)nc1CN1CCCC(C(=O)NC2CC2)C1 (centres undefined)	none (no result: WT yeast gro inh, Insulin prom up, Autophagy mod, Rad51 HR inh, KCC2 mod)
Cc1nc(-c2ccccn2)nc(N2CCOCC2)c1Cl	none (no result: WT yeast gro inh, Autophagy mod)
Cc1ccsc1/C=C/c1ccc2cccc(O)c2n1	SKKanGAS inh 101
CCOC(=O)N1CCC(N(CCOC)C(=O)Nc2ccc(Cl)c(Cl)c2)CC1	Autophagy mod active
NC(=O)c1ccccc1NC(=O)c1ccccc1Cl	none (no result: WT yeast gro inh, Autophagy mod, Rad51 HR inh)
NNC(=O)c1oc2ccccc2c1-n1cccc1	none
COc1cccc(CN(C)C(=O)CSc2nc3ccccc3[nH]2)c1OC	none (no result: WT yeast gro inh, Insulin prom up, Autophagy mod, Rad51 HR inh, KCC2 mod)
O=[N+]([O-])c1c(C(Cl)Cl)nn(-c2ccc(Cl)cc2)c1N1CCCCC1	WT yeast gro inh 75 (no result: Insulin prom up, Rad51 HR inh)
CCCCN1C(=O)/C(=C/C=C2/CC(C)(C)CN2C)SC1=S	Autophagy mod active (no result: Insulin prom up)
O=C(COc1ccc(Br)cc1)NCCNC(=O)c1ccccn1	none (no result: WT yeast gro inh, Insulin prom up, Autophagy mod, Rad51 HR inh, KCC2 mod)
Nc1nc(-c2ccccn2)nc(N)c1Cc1c(F)cccc1Cl	none
Cc1c(NS(=O)(=O)c2cccs2)cccc1-c1nc2cccnc2s1	none (no result: WT yeast gro inh, Autophagy mod, Rad51 HR inh)
CC(NC(=O)Cn1ncc(Cl)c(Cl)c1=O)C12CC3CC(CC(C3)C1)C2 (centres undefined)	WT yeast gro inh 64.4 (no result: Insulin prom up)
Cc1cc(NC(=O)CN2C(=O)c3ccccc3C2=O)no1	SKKanGAS inh 50 (no result: WT yeast gro inh, Autophagy mod)
COc1ccc(COC(=O)c2ccc(Br)c(S(=O)(=O)N3CCOCC3)c2)cc1F	none (no result: WT yeast gro inh, Insulin prom up, Autophagy mod, Rad51 HR inh, KCC2 mod)
COC(=O)[C@H](CC(C)C)NC(=O)Nc1ccc(S(N)(=O)=O)cc1	none (no result: WT yeast gro inh, Autophagy mod)
O=C(Nc1ccccc1C(=O)Nc1nnc(C(F)(F)F)s1)c1ccccc1Cl	SKKanGAS inh 101 (no result: WT yeast gro inh, Autophagy mod)
CCC(=O)O[C@@H]1CC(=O)O[C@H](C)CC=CC=C[C@@H](O)[C@H](C)C[C@H](CC=O)[C@H](O[C@H]2O[C@H](C)[C@@H](O[C@H]3C[C@@](C)(O)[C@@H](OC(=O)CC)[C@H](C)O3)[C@H](N(C)C)[C@H]2O)[C@H]1OC	SKKanGAS inh 110 (no result: WT yeast gro inh, Autophagy mod)
N#Cc1nc(Cc2cccc3ccccc23)oc1N1CCC(C(N)=O)CC1	KCC2 mod -7.41
O=C(O)Cn1nc(-c2ccc(Cl)cc2)ccc1=O	none (no result: WT yeast gro inh, Insulin prom up, Autophagy mod, Rad51 HR inh, KCC2 mod)
Cc1ccccc1-n1c(=O)c2c(n3cnnc13)-c1ccccc1CC21CCCCC1	none
COc1ccc(C(=O)N2CCC3(CC2)NCCc2[nH]cnc23)cc1	none (no result: WT yeast gro inh, Insulin prom up, Autophagy mod, Rad51 HR inh, KCC2 mod)
CC(C)CC(=O)NC(NC(=S)Nc1sc2c(c1C#N)CCCC2)C(Cl)(Cl)Cl (centres undefined)	SKKanGAS inh 56 (no result: KCC2 mod)
CCOc1ccc(NC(=O)CN2C(=O)CSC2=O)cc1	none
Cc1ccc(NC(=O)CSCC(=O)OC(C)C(=O)Nc2ccc(S(N)(=O)=O)cc2)c(C)c1 (centres undefined)	none (no result: WT yeast gro inh, Insulin prom up, Autophagy mod, Rad51 HR inh, KCC2 mod)
O=c1[nH]c2c(s1)C(c1ccccc1)C1C3CCC(C3)C1S2 (centres undefined)	none

Screening results as filed in PubChem.
